Here are results for ten compounds from ChEMBL document CHEMBL2157877, “Synthesis and pharmacological evaluation of N-substituted 2-(2-oxo-2H-chromen-4-yloxy)propanamide as cyclooxygenase inhibitors” (Bioorg Med Chem Lett, 2012).

Molecules are shown by their SMILES.

The target in the assay is T1, Prostaglandin G/H synthase 1 (Ovis aries, UniProt P05979).
T1 sequence (P05979 whole entry): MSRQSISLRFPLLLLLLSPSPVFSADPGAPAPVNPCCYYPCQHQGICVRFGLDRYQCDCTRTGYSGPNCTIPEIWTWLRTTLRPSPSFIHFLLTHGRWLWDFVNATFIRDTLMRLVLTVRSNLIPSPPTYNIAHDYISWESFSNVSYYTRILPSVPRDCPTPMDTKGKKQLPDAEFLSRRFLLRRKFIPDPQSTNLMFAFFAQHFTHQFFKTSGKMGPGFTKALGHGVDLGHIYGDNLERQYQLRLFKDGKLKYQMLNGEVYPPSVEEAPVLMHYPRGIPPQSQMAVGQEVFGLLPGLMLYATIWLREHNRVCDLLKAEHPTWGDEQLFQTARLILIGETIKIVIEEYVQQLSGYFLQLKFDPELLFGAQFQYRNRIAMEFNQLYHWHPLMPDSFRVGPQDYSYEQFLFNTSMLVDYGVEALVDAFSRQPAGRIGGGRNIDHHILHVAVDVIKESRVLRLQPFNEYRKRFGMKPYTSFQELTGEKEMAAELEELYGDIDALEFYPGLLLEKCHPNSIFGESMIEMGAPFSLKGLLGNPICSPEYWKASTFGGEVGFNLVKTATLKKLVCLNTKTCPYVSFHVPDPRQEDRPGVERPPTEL
Nature of the assay: Inhibition of ovine COX1 using arachidonic acid as substrate incubated for 1 min prior to substrate addition measured for 25 secs by TMPD-based chromogenic assay. A digest of the protocol: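 COX-1 purified from ram seminal vesicles by chromatography. Reaction in Tris HCl buffer (100 mM, pH 8.0) with hematin, EDTA (3 mM) and enzyme, preincubated with test compound at 25 °C for 1 min. Started with arachidonic acid plus TMPD. Nonenzymatic oxidation subtracted before calculating percent inhibition.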
Take `CC(Oc1cc(=O)oc2ccccc12)C(=O)N1CCCC1` (racemic): inhibition was half-maximal at 13.7 µM (IC50).

With `CC(Oc1cc(=O)oc2ccccc12)C(=O)NC12CC3CC(C)(CC(C)(C3)C1)C2` (mixture of isomers), the IC50 (commonly the concentration at which inhibition is half-maximal) was 3.33 µM.

`CC(Oc1cc(=O)oc2ccccc12)C(=O)Nc1ccc(C(F)(F)F)cc1C#N` (racemic): inhibition was half-maximal at 9.6 µM (IC50).

For the compound `CC(Oc1cc(=O)oc2ccccc12)C(=O)Nc1cccc2c(=O)[nH]ccc12` (racemic), the 50% inhibitory concentration (IC50) stood at 2.98 µM.

Regarding `CC(Oc1cc(=O)oc2ccccc12)C(=O)Nc1ccc(N2CCOCC2=O)cc1` (racemic), inhibition was half-maximal at 4.6 µM (IC50).

Regarding `CC(Oc1cc(=O)oc2ccccc12)C(=O)N1CCOCC1` (racemic), half-maximal inhibition (IC50) was put at 5.03 µM.

For the compound `CC(Oc1cc(=O)oc2ccccc12)C(=O)Nc1ccc(F)cc1F` (racemic), the IC50 was 1.64 µM.

Consider `COc1ccc(NC(=O)C(C)Oc2cc(=O)oc3ccccc23)cc1` (racemic), for which half-maximal inhibition (IC50) required 2.26 µM.

`Cc1c(Cl)cccc1NC(=O)C(C)Oc1cc(=O)oc2ccccc12` (racemic): the IC50 turned out to be 4.61 µM.

`CC(Oc1cc(=O)oc2ccccc12)C(=O)Nc1ccncc1` (racemic) returned a half-maximal inhibitory concentration (IC50) of 9.64 µM.
